How the values were obtained:
[1] = Binding affinity to hairpin double stranded DNA GC base pair in sodium cacodylate buffer at pH 6.8 assessed as triplex-forming ability measuring melting temperature after by UV melting experiment
Summary of the method: (§1)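 TFO and hairpin dsDNA target, each strand at 1.89 μM final, in 10 mM sodium cacodylate (pH 6.8) with 100 mM KCl and 50 mM MgCl₂. Annealed in boiling water, then cooled slowly to 5 °C. Melting was followed at 260 nm from 5 to 90 °C at 0.5 °C/min. Tm was taken by the two-point average method, mean of three independent runs.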

[2] = Binding affinity to hairpin double stranded DNA AT base pair in sodium cacodylate buffer at pH 6.8 assessed as triplex-forming ability measuring melting temperature after by UV melting experiment; summary of the method: as §1
[3] = Binding affinity to hairpin double stranded DNA TA base pair in sodium cacodylate buffer at pH 6.8 assessed as triplex-forming ability measuring melting temperature after by UV melting experiment; summary of the method: as §1
[4] = Binding affinity to hairpin double stranded DNA CG base pair in sodium cacodylate buffer at pH 6.8 assessed as triplex-forming ability measuring melting temperature after by UV melting experiment; summary of the method: as §1

## CC1=CN([C@H]2C[C@H](O[PH](OCCC#N)(OC(C)[C@H]3O[C@@H](n4ccc(N)nc4=O)C[C@@H]3O[PH](OCCC#N)(OC[C@H]3O[C@@H](n4cc(C)c(=O)[nH]c4=O)C[C@@H]3O[PH](OCCC#N)(OC(C)[C@H]3O[C@@H](n4ccc(N)nc4=O)C[C@@H]3O[PH](OCCC#N)(OC[C@H]3O[C@@H](n4cc(C)c(=O)[nH]c4=O)C[C@@H]3O)N(C(C)C)C(C)C)N(C(C)C)C(C)C)N(C(C)C)C(C)C)N(C(C)C)C(C)C)[C@@H](CO[PH](OCCC#N)(O[C@H]3C[C@H](n4ccc(N)nc4=O)O[C@@H]3C(C)O[PH](OCCC#N)(O[C@H]3C[C@H](n4cc(C)c(=O)[nH]c4=O)O[C@@H]3COP(=O)(O)O[C@H]3C[C@H](OCc4cn(-c5ccccc5)nn4)O[C@@H]3CO[PH](OCCC#N)(O[C@H]3C[C@H](n4cc(C)c(=O)[nH]c4=O)O[C@@H]3CO[PH](OCCC#N)(O[C@H]3C[C@H](n4ccc(N)nc4=O)O[C@@H]3C(C)O[PH](OCCC#N)(O[C@H]3C[C@H](n4cc(C)c(=O)[nH]c4=O)O[C@@H]3CO[PH](OCCC#N)(O[C@H]3C[C@H](n4cc(C)c(=O)[nH]c4=O)O[C@@H]3CO[PH](OCCC#N)(O[C@H]3C[C@H](n4cc(C)c(=O)[nH]c4=O)O[C@@H]3CO[PH](OCCC#N)(O[C@H]3C[C@H](n4cc(C)c(=O)[nH]c4=O)O[C@@H]3CO[PH](OCCC#N)(O[C@H]3C[C@H](n4cc(C)c(=O)[nH]c4=O)O[C@@H]3CO)N(C(C)C)C(C)C)N(C(C)C)C(C)C)N(C(C)C)C(C)C)N(C(C)C)C(C)C)N(C(C)C)C(C)C)N(C(C)C)C(C)C)N(C(C)C)C(C)C)N(C(C)C)C(C)C)N(C(C)C)C(C)C)O2)[C@@H](O)NC1=O (stereo not given in full)
[1]
  Tm: 22 °C
[2]
  Tm: 20 °C
[3]
  Tm: 20 °C
[4]
  Tm: 22 °C

## Cc1cn([C@H]2C[C@H](O[PH](OCCC#N)(OC[C@H]3O[C@@H](n4cc(C)c(=O)[nH]c4=O)C[C@@H]3O[PH](OCCC#N)(OC[C@H]3O[C@@H](n4cc(C)c(=O)[nH]c4=O)C[C@@H]3O[PH](OCCC#N)(OC[C@H]3O[C@@H](n4cc(C)c(=O)[nH]c4=O)C[C@@H]3O[PH](OCCC#N)(OC[C@H]3O[C@@H](n4cc(C)c(=O)[nH]c4=O)C[C@@H]3O[PH](OCCC#N)(OC(C)[C@H]3O[C@@H](n4ccc(N)nc4=O)C[C@@H]3O[PH](OCCC#N)(OC[C@H]3O[C@@H](n4cc(C)c(=O)[nH]c4=O)C[C@@H]3O[PH](OCCC#N)(OC[C@H]3O[C@@H](CCc4cn(-c5cc(NC(N)=O)cc(NC(N)=O)c5)nn4)C[C@@H]3OP(=O)(O)OC[C@H]3O[C@@H](n4cc(C)c(=O)[nH]c4=O)C[C@@H]3O[PH](OCCC#N)(OC(C)[C@H]3O[C@@H](n4ccc(N)nc4=O)C[C@@H]3O[PH](OCCC#N)(OC[C@H]3O[C@@H](n4cc(C)c(=O)[nH]c4=O)C[C@@H]3O[PH](OCCC#N)(OC(C)[C@H]3O[C@@H](n4ccc(N)nc4=O)C[C@@H]3O[PH](OCCC#N)(OC[C@H]3O[C@@H](n4cc(C)c(=O)[nH]c4=O)C[C@@H]3O[PH](OCCC#N)(OC(C)[C@H]3O[C@@H](n4ccc(N)nc4=O)C[C@@H]3O[PH](OCCC#N)(OC[C@H]3O[C@@H](n4cc(C)c(=O)[nH]c4=O)C[C@@H]3O)N(C(C)C)C(C)C)N(C(C)C)C(C)C)N(C(C)C)C(C)C)N(C(C)C)C(C)C)N(C(C)C)C(C)C)N(C(C)C)C(C)C)N(C(C)C)C(C)C)N(C(C)C)C(C)C)N(C(C)C)C(C)C)N(C(C)C)C(C)C)N(C(C)C)C(C)C)N(C(C)C)C(C)C)N(C(C)C)C(C)C)[C@@H](CO)O2)c(=O)[nH]c1=O (stereo not given in full)
[1]
  Tm: 23 °C
[2]
  Tm: 22 °C
[3]
  Tm: 27 °C
[4]
  Tm: 27 °C

## Cc1cn([C@H]2C[C@H](O[PH](OCCC#N)(OC[C@H]3O[C@@H](n4cc(C)c(=O)[nH]c4=O)C[C@@H]3O[PH](OCCC#N)(OC[C@H]3O[C@@H](n4cc(C)c(=O)[nH]c4=O)C[C@@H]3O[PH](OCCC#N)(OC[C@H]3O[C@@H](n4cc(C)c(=O)[nH]c4=O)C[C@@H]3O[PH](OCCC#N)(OC[C@H]3O[C@@H](n4cc(C)c(=O)[nH]c4=O)C[C@@H]3O[PH](OCCC#N)(OC(C)[C@H]3O[C@@H](n4ccc(N)nc4=O)C[C@@H]3O[PH](OCCC#N)(OC[C@H]3O[C@@H](n4cc(C)c(=O)[nH]c4=O)C[C@@H]3O[PH](OCCC#N)(OC[C@H]3O[C@@H](OCc4cn(-c5ccc(CO)cc5)nn4)C[C@@H]3OP(=O)(O)OC[C@H]3O[C@@H](n4cc(C)c(=O)[nH]c4=O)C[C@@H]3O[PH](OCCC#N)(OC(C)[C@H]3O[C@@H](n4ccc(N)nc4=O)C[C@@H]3O[PH](OCCC#N)(OC[C@H]3O[C@@H](n4cc(C)c(=O)[nH]c4=O)C[C@@H]3O[PH](OCCC#N)(OC(C)[C@H]3O[C@@H](n4ccc(N)nc4=O)C[C@@H]3O[PH](OCCC#N)(OC[C@H]3O[C@@H](n4cc(C)c(=O)[nH]c4=O)C[C@@H]3O[PH](OCCC#N)(OC(C)[C@H]3O[C@@H](n4ccc(N)nc4=O)C[C@@H]3O[PH](OCCC#N)(OC[C@H]3O[C@@H](n4cc(C)c(=O)[nH]c4=O)C[C@@H]3O)N(C(C)C)C(C)C)N(C(C)C)C(C)C)N(C(C)C)C(C)C)N(C(C)C)C(C)C)N(C(C)C)C(C)C)N(C(C)C)C(C)C)N(C(C)C)C(C)C)N(C(C)C)C(C)C)N(C(C)C)C(C)C)N(C(C)C)C(C)C)N(C(C)C)C(C)C)N(C(C)C)C(C)C)N(C(C)C)C(C)C)[C@@H](CO)O2)c(=O)[nH]c1=O (stereo not given in full)
[1]
  Tm: 19 °C
[2]
  Tm: 19 °C
[3]
  Tm: 19 °C
[4]
  Tm: 22 °C

## Cc1cn([C@H]2C[C@H](O[PH](OCCC#N)(OC[C@H]3O[C@@H](n4cc(C)c(=O)[nH]c4=O)C[C@@H]3O[PH](OCCC#N)(OC[C@H]3O[C@@H](n4cc(C)c(=O)[nH]c4=O)C[C@@H]3O[PH](OCCC#N)(OC[C@H]3O[C@@H](n4cc(C)c(=O)[nH]c4=O)C[C@@H]3O[PH](OCCC#N)(OC[C@H]3O[C@@H](n4cc(C)c(=O)[nH]c4=O)C[C@@H]3O[PH](OCCC#N)(OC(C)[C@H]3O[C@@H](n4ccc(N)nc4=O)C[C@@H]3O[PH](OCCC#N)(OC[C@H]3O[C@@H](n4cc(C)c(=O)[nH]c4=O)C[C@@H]3O[PH](OCCC#N)(OC[C@H]3O[C@@H](CCc4cn(-c5ccccc5)nn4)C[C@@H]3OP(=O)(O)OC[C@H]3O[C@@H](n4cc(C)c(=O)[nH]c4=O)C[C@@H]3O[PH](OCCC#N)(OC(C)[C@H]3O[C@@H](n4ccc(N)nc4=O)C[C@@H]3O[PH](OCCC#N)(OC[C@H]3O[C@@H](n4cc(C)c(=O)[nH]c4=O)C[C@@H]3O[PH](OCCC#N)(OC(C)[C@H]3O[C@@H](n4ccc(N)nc4=O)C[C@@H]3O[PH](OCCC#N)(OC[C@H]3O[C@@H](n4cc(C)c(=O)[nH]c4=O)C[C@@H]3O[PH](OCCC#N)(OC(C)[C@H]3O[C@@H](n4ccc(N)nc4=O)C[C@@H]3O[PH](OCCC#N)(OC[C@H]3O[C@@H](n4cc(C)c(=O)[nH]c4=O)C[C@@H]3O)N(C(C)C)C(C)C)N(C(C)C)C(C)C)N(C(C)C)C(C)C)N(C(C)C)C(C)C)N(C(C)C)C(C)C)N(C(C)C)C(C)C)N(C(C)C)C(C)C)N(C(C)C)C(C)C)N(C(C)C)C(C)C)N(C(C)C)C(C)C)N(C(C)C)C(C)C)N(C(C)C)C(C)C)N(C(C)C)C(C)C)[C@@H](CO)O2)c(=O)[nH]c1=O (stereo not given in full)
[1]
  Tm: 20 °C
[2]
  Tm: 21 °C
[3]
  Tm: 22 °C
[4]
  Tm: 24 °C

## Cc1cn([C@H]2C[C@H](O[PH](OCCC#N)(OC[C@H]3O[C@@H](n4cc(C)c(=O)[nH]c4=O)C[C@@H]3O[PH](OCCC#N)(OC[C@H]3O[C@@H](n4cc(C)c(=O)[nH]c4=O)C[C@@H]3O[PH](OCCC#N)(OC[C@H]3O[C@@H](n4cc(C)c(=O)[nH]c4=O)C[C@@H]3O[PH](OCCC#N)(OC[C@H]3O[C@@H](n4cc(C)c(=O)[nH]c4=O)C[C@@H]3O[PH](OCCC#N)(OC(C)[C@H]3O[C@@H](N4C=CC(N)=N[C@@H]4O)C[C@@H]3O[PH](OCCC#N)(OC[C@H]3O[C@@H](n4cc(C)c(=O)[nH]c4=O)C[C@@H]3O[PH](OCCC#N)(OC[C@H]3O[C@@H](OCc4cn(-c5cccc(C(N)=O)c5)nn4)C[C@@H]3OP(=O)(O)OC[C@H]3O[C@@H](n4cc(C)c(=O)[nH]c4=O)C[C@@H]3O[PH](OCCC#N)(OC(C)[C@H]3O[C@@H](n4ccc(N)nc4=O)C[C@@H]3O[PH](OCCC#N)(OC[C@H]3O[C@@H](n4cc(C)c(=O)[nH]c4=O)C[C@@H]3O[PH](OCCC#N)(OC(C)[C@H]3O[C@@H](n4ccc(N)nc4=O)C[C@@H]3O[PH](OCCC#N)(OC[C@H]3O[C@@H](n4cc(C)c(=O)[nH]c4=O)C[C@@H]3O[PH](OCCC#N)(OC(C)[C@H]3O[C@@H](n4ccc(N)nc4=O)C[C@@H]3O[PH](OCCC#N)(OC[C@H]3O[C@@H](n4cc(C)c(=O)[nH]c4=O)C[C@@H]3O)N(C(C)C)C(C)C)N(C(C)C)C(C)C)N(C(C)C)C(C)C)N(C(C)C)C(C)C)N(C(C)C)C(C)C)N(C(C)C)C(C)C)N(C(C)C)C(C)C)N(C(C)C)C(C)C)N(C(C)C)C(C)C)N(C(C)C)C(C)C)N(C(C)C)C(C)C)N(C(C)C)C(C)C)N(C(C)C)C(C)C)[C@@H](CO)O2)c(=O)[nH]c1=O (stereo not given in full)
[1]
  Tm: 20 °C
[2]
  Tm: 19 °C
[3]
  Tm: 19 °C
[4]
  Tm: 23 °C

Reference: ChEMBL document CHEMBL2413013, “Triplex-forming ability of oligonucleotides containing 1-aryl-1,2,3-triazole nucleobases linked via a two atom-length spacer” (Bioorg Med Chem, 2013)
